Calls of active or inactive are those of the source. No cut-off for these calls is given here.
Experiments:
[1] = Antioxidant activity assessed as DPPH radical scavenging activity measured after 25 mins by microplate reader based assay; type: functional
Outline: (§1)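 Test compound at serial concentrations (single 20 µM for percent values) mixed 1:1 with 200 µM DPPH in methanol; 25 min at 37 °C with shaking at 300 rpm; absorbance read at 517 nm. Percent scavenging taken against DPPH control; IC50 is the concentration that removes 50% of radical. Mean ± SD of three independent experiments.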

[2] = Antioxidant activity assessed as DPPH radical scavenging activity at 20 uM measured after 25 mins by microplate reader based assay relative to control; type: functional; outline: as §1
[3] = target: Cholinesterase (Equus caballus) (UniProt P81908); assay: Inhibition of equine serum BChE using butyrylthiocholine iodide as substrate at 20 uM preincubated with enzyme for 30 mins followed by substrate addition and measured after 30 mins by Ellman's method relative to control; type: cell-free; conditions: time 60.0 min
Cholinesterase (Equus caballus), sequence (P81908 whole entry): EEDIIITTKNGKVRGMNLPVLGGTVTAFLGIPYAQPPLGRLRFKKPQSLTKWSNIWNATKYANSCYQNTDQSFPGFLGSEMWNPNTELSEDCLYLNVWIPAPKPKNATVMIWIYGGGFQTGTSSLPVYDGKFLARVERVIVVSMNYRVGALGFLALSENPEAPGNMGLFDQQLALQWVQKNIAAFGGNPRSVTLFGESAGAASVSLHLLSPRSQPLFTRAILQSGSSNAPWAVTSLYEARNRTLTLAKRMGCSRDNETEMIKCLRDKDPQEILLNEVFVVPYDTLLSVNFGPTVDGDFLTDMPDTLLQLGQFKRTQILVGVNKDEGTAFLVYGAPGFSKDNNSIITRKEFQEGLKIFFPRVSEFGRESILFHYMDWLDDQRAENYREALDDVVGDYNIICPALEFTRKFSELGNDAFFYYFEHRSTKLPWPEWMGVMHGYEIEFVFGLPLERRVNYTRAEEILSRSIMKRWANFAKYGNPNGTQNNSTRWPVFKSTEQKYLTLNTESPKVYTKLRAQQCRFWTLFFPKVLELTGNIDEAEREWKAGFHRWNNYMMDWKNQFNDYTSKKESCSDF
Outline: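 Equine BChE (0.06 U/mL) preincubated with inhibitor at 20 µM, 37 °C, 30 min. BTCI (15 mM) then added and incubated a further 30 min, followed by DTNB (1.5 mM). Absorbance read at 415 nm. % inhibition taken relative to an enzyme-only control. Mean ± SD of two or three experiments run in triplicate.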

[4] = target: T1, Acetylcholinesterase (Homo sapiens, UniProt P22303); assay: Inhibition of AChE in human erythrocytes using acetylthiocholine iodide as substrate at 20 uM preincubated with enzyme for 30 mins followed by substrate addition and measured after 30 mins by Ellman's method relative to control; type: cell-based; conditions: Erythrocyte, time 60.0 min
T1 sequence (P22303 whole entry): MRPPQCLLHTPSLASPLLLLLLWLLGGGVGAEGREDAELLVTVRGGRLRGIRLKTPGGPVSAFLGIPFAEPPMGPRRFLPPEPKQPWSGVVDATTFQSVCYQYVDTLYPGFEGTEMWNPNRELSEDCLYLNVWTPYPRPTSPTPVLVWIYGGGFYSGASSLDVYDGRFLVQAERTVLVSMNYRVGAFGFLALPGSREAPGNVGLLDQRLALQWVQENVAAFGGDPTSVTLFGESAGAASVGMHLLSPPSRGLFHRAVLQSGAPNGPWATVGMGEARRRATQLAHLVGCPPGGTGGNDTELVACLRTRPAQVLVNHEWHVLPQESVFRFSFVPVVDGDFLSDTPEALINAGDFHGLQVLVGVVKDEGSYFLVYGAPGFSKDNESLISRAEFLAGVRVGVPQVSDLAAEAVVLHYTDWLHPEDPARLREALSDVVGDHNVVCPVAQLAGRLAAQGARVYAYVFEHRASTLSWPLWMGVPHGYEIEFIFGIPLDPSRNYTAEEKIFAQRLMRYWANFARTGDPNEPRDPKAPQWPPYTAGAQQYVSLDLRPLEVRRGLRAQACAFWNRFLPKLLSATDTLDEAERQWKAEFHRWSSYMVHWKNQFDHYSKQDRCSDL
Outline: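 hAChE (0.022 U/mL) preincubated with inhibitor at 20 µM, 37 °C, 30 min. ATCI (1.5 mM) then added and incubated a further 30 min, followed by DTNB (0.15 mM). Absorbance read at 415 nm. % inhibition = [(Ac − Ai)/Ac] × 100 against an uninhibited enzyme. Mean ± SD of two or three experiments run in triplicate.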

[5] = target: Cholinesterase (Equus caballus, UniProt P81908); assay: Inhibition of equine serum BChE using butyrylthiocholine iodide as substrate preincubated with enzyme for 30 mins followed by substrate addition and measured after 30 mins by Ellman's method; type: cell-free
Cholinesterase, sequence (P81908 whole entry): as the sequence (P81908 whole entry) above
Outline: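 Equine BChE (0.06 U/mL) preincubated with a range of inhibitor concentrations, 37 °C, 30 min. BTCI (15 mM) then added for 30 min, followed by DTNB (1.5 mM). A415 recorded. Mean ± SD of two or three independent experiments, each in triplicate.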

[6] = target: T1, Acetylcholinesterase; assay: Inhibition of AChE in human erythrocytes using acetylthiocholine iodide as substrate preincubated with enzyme for 30 mins followed by substrate addition and measured after 30 mins by Ellman's method; type: cell-based, Erythrocyte
[7] = Permeability of the compound in PBS buffer at pH 7.4 at 500 uM incubated for 18 hrs by PAMPA-BBB assay
[8] = Metal chelating activity assessed as mole fraction required to show 1:1 stoichiometry for compound-Fe3+ complex formation measured after 24 hrs in presence Fecl3.6H2O by Job's plot analysis
Outline: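 Stoichiometry by molar-ratio titration of compound against FeCl3 in methanol (0–10 ratio) at room temperature with UV spectra recorded. Job's plot built from Fe(III) mole fraction against absorbance. Means of duplicate runs.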

[9] = tested on: N2a; assay: Cytotoxicity against mouse N2a cells assessed as effect on cell viability at 0.01 to 20 uM measured after 24 hrs by MTT assay; type: cell-based; conditions: dose 0.01-20 µM
Outline: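 Neuro2a cells seeded at 1 × 10^4/well and left overnight to adhere. Exposed to 0.01, 0.1, 1, 2.5, 5, 10 or 20 µM in triplicate for 24 h at 37 °C in 5% CO2. Viability then read by MTT and expressed as percent of untreated cells. Mean ± SE of three independent experiments.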

[10] = target: T1, Acetylcholinesterase; assay: Mixed inhibition of human erythrocyte AChE using different concentration of acetylthiocholine iodide as substrate preincubated with enzyme for 30 mins by Lineweaver-Burk plot analysis; type: tissue-based
Outline: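 hAChE preincubated with inhibitor at three concentrations, 37 °C, 30 min. ATCI added at 0.5, 1.0, 1.5, 2.0 and 2.5 mM, then DTNB (0.15 mM). A415 recorded. Lineweaver-Burk double-reciprocal analysis used to assign the mechanism. Duplicate runs; mean ± SD of two independent experiments.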

[11] = tested on: N2a; assay: Neuroprotective activity against H2O2-induced neurotoxicity in mouse N2a cells assessed as increase in cell viability at 1 to 20 uM preincubated for 24 hrs followed by co-incubation with H2O2 and measured after 24 hrs by MTT assay; type: functional, cell-based; conditions: dose 1-20 µM, time 48.0 hrs
Outline: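 N2a cells seeded at 1 × 10^4/well and left overnight. Pre-incubated 24 h with 1, 2.5, 5, 10 or 20 µM, then co-incubated with 600 µM H2O2 for a further 24 h. MTT added for 4 h at 37 °C and formazan extracted in 0.04 N HCl/isopropanol for 1 h. OD read at 570 nm; viability as percent of untreated control. Three independent experiments, mean ± SEM.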

[12] = Metal chelating activity assessed as compound-Fe3+ complex formation at 600 uM measured after 24 hrs at pH 4.2 in presence Fecl3.6H2O by UV-Vis spectroscopic analysis
Outline: (§2)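 600 µM compound and 600 µM FeCl3·6H2O, both in methanol, mixed in equal volume and shaken at 1000 rpm for 24 h at 25 °C, then UV-scanned. For pH 7.4, diluted DIPEA added before rescanning. Spectra recorded from 300 to 700 nm, with the d–d region at 400–700 nm. Run in duplicate.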

[13] = tested on: Mus musculus; assay: Reversal of scopolamine induced cognitive memory impairment in C57BL/6 mouse assessed as escape latency time at 10 mg/kg, po administered 30 mins prior to scopolamine injection daily for 14 days by Morris water maze test (reference value: 50.11 +/-5.91 secs); type: functional; conditions: time 14 day
[14] = target: Cholinesterase (Equus caballus) (UniProt P81908); assay: Mixed inhibition of equine serum BChE using different concentration of butyrylthiocholine iodide as substrate preincubated with enzyme for 30 mins by Lineweaver-Burk plot analysis; type: cell-free
Outline: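 eqBChE preincubated with inhibitor at three concentrations, 37 °C, 30 min. BTCI added at 5, 10, 15, 20 and 25 mM, then DTNB (1.5 mM). Absorbance read at 415 nm. Double-reciprocal 1/[S] vs 1/V plots used to assign inhibition type. Duplicate runs; mean ± SD of two independent experiments.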

[15] = Metal chelating activity assessed as compound-Fe3+ complex formation at 600 uM measured after 24 hrs at pH 7.4 in presence Fecl3.6H2O by UV-Vis spectroscopic analysis; outline: as §2

COc1cc(/C=C/C(=O)NCC(=O)Nc2ccc3[nH]ccc3c2)ccc1O
IC50 [1]: 57.4 µM

COc1cc(/C=C/C(=O)O)ccc1O [FERULATE]
Activity [2]: 33.1%
inhibition [3]: 17.1%
inhibition [4]: 15.1%
IC50 [1]: 58.3 µM

COc1cc(/C=C/C(=O)N2CCN(Cc3ccc(C)cc3)CC2)ccc1O
inhibition [4]: 43.2%
IC50 [5]: 14.8 µM

COc1ccc(CN2CCN(C(=O)/C=C/c3ccc(O)c(OC)c3)CC2)cc1
Activity [2]: 30.5%
inhibition [3]: 45.1%
IC50 [6]: 16.4 µM
IC50 [1]: 46.4 µM

COc1cc(/C=C/C(=O)N2CCN(Cc3cccc([N+](=O)[O-])c3)CC2)ccc1O
inhibition [4]: 38.8%
IC50 [5]: 14.6 µM

COc1cc(/C=C/C(=O)NCC(=O)NCCc2c[nH]c3ccc(Cl)cc23)ccc1O
Activity [2]: 47.3%
IC50 [6]: 0.84 µM
IC50 [1]: 23.6 µM
IC50 [5]: 1.29 µM

COc1cc(/C=C/C(=O)N2CCN(Cc3ccc(F)cc3)CC2)ccc1O
Activity [2]: 23.1%
IC50 [6]: 14.5 µM
IC50 [1]: 51.9 µM
IC50 [5]: 14.8 µM

COc1ccc2[nH]cc(CCNC(=O)CNC(=O)/C=C/c3ccc(O)c(OC)c3)c2c1
Papp at 18 h, 500 µM [7]: 8.51 ×10⁻⁶ cm/s
Activity [8]: 50%
Activity [9]: Non-Toxic
Activity [2]: 51.9%
IC50 [6]: 0.96 µM
inhibition [10]: Active
IC50 [1]: 20.2 µM
Activity [11]: Active
Activity [12]: Active
Time [13]: 32.28 s
IC50 [5]: 1.23 µM
inhibition [14]: Active
Activity [15]: Active

COc1cc(/C=C/C(=O)N2CCN(Cc3ccccc3C#N)CC2)ccc1O
inhibition [4]: 45.4%
IC50 [5]: 14.9 µM

COc1cc(/C=C/C(=O)N2CCN(Cc3ccccc3C)CC2)ccc1O
inhibition [4]: 43.1%
IC50 [5]: 15.1 µM

COc1cc(/C=C/C(=O)NCCC(=O)Nc2ccccc2)ccc1O
Activity [2]: 10.6%
IC50 [6]: 14.8 µM
IC50 [1]: 95.6 µM
IC50 [5]: 16.4 µM

COc1cc(/C=C/C(=O)N2CCN(Cc3ccc(Cl)cc3)CC2)ccc1O
Activity [2]: 32.4%
inhibition [4]: 37.3%
IC50 [1]: 62.4 µM
IC50 [5]: 15.9 µM

COc1cccc(N2CCN(C(=O)/C=C/c3ccc(O)c(OC)c3)CC2)c1
IC50 [1]: 62 µM

COc1cc(/C=C/C(=O)N2CCN(Cc3ccccc3F)CC2)ccc1O
inhibition [4]: 34.2%
IC50 [5]: 15.9 µM

COc1cc(/C=C/C(=O)N2CCN(Cc3ccccc3)CC2)ccc1O
Activity [2]: 38.4%
inhibition [3]: 45.1%
IC50 [6]: 13.3 µM
IC50 [1]: 31.3 µM

COc1cccc(NC(=O)CCNC(=O)/C=C/c2ccc(O)c(OC)c2)c1
Activity [2]: 21.3%
IC50 [6]: 2.41 µM
IC50 [5]: 11.3 µM

COc1cccc(CN2CCN(C(=O)/C=C/c3ccc(O)c(OC)c3)CC2)c1
inhibition [3]: 49.1%
IC50 [6]: 15.2 µM

COc1cc(/C=C/C(=O)N2CCN(Cc3ccc(C#N)cc3)CC2)ccc1O
inhibition [4]: 39.4%
IC50 [5]: 15.6 µM

COc1cc(/C=C/C(=O)N2CCN(Cc3cccc(C#N)c3)CC2)ccc1O
inhibition [4]: 42.4%
IC50 [5]: 14.7 µM

COc1cc(/C=C/C(=O)NCCC(=O)Nc2ccc(Cl)cc2)ccc1O
Activity [2]: 18.7%
IC50 [6]: 5.32 µM
IC50 [1]: 84.2 µM
IC50 [5]: 7.13 µM

COc1cc(/C=C/C(=O)N2CCN(Cc3cccc(F)c3)CC2)ccc1O
Papp at 18 h, 500 µM [7]: 9.57 ×10⁻⁶ cm/s
Activity [2]: 40.2%
IC50 [6]: 13.1 µM
inhibition [10]: Active
IC50 [1]: 26.6 µM
IC50 [5]: 14 µM
inhibition [14]: Active

COc1cc(/C=C/C(=O)NCC(=O)NCCc2c[nH]c3ccccc23)ccc1O
Activity [2]: 38.5%
IC50 [6]: 1.42 µM
IC50 [1]: 29.1 µM
IC50 [5]: 3.14 µM

COc1cc(/C=C/C(=O)N2CCN(Cc3ccccc3Cl)CC2)ccc1O
inhibition [4]: 47%
IC50 [5]: 15.2 µM

COc1cc(/C=C/C(=O)N2CCN(Cc3cccc(C)c3)CC2)ccc1O
Activity [2]: 26.3%
inhibition [4]: 45.5%
IC50 [1]: 66 µM
IC50 [5]: 14.7 µM

COc1cc(/C=C/C(=O)N2CCN(Cc3cccc(Cl)c3)CC2)ccc1O
Activity [2]: 23.1%
IC50 [6]: 15.4 µM
IC50 [1]: 61.5 µM
IC50 [5]: 14.8 µM
